Test results taken from publication PMC12415985 (Journal of medicinal chemistry, 2025).
Read-outs that look alike come from different tables or passages of the source.

Columns and labels:
[1] = system: TgME49-EW intact cysts; test: Intact tissue cyst treatment and plaque outgrowth assay; assay type: cell-based, Toxoplasma gondii
How it was run: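 Percoll-purified brain tissue cysts (10 per compound) were exposed to 3xEC90 in tubes at 37°C for 4 or 24 h, then washed 3× with PBS. Bradyzoites were freed by acid-pepsin, neutralized, and split into parallel 6-well plates with compound (constant) or without (washout). Plates ran 12−14 days at 37°C, 5% CO2. Plaques were ethanol-fixed, crystal-violet stained, counted by microscopy and normalized to the DMSO control.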

[2] = system: TgME49-Fluc; test: Luciferase-based tachyzoite growth inhibition assay; assay type: cell-based, Toxoplasma gondii; conditions: for EC50: read-out: TgM49 EC50
[3] = system: TgME49-Fluc; test: Time dependent tachyzoite inhibition, 4 h washout vs 72 h continuous; assay type: cell-based, Toxoplasma gondii; conditions: vs continuous 72 h
[4] = system: TgME49-EW bradyzoites; test: Ex vivo purified; assay type: cell-based, Toxoplasma gondii; conditions: 3X EC90, 4 h washout vs continual treatment
[5] = system: Tg68pBAG1:nLuc,DHFR bradyzoites; test: In vitro differentiated bradyzoite growth inhibition; assay type: cell-based, Toxoplasma gondii; conditions: for EC50: Toxoplasma gondii
[6] = Pharmacokinetics in mice; assay type: in vivo, CD-1 mice; conditions: 10 mg/kg PO
How it was run: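 Fasted male CD-1 mice (3 per group) received a single oral 10 mg/kg dose as a suspension. Blood and brain were sampled at 1, 3 and 8 h. Plasma was obtained by centrifugation and stored below −20 °C. Plasma and brain concentrations were measured by LC−MS/MS. Parameters came from noncompartmental analysis, and brain/plasma ratio is given at the indicated time.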

[7] = system: TgRH-PheRS[L497I]-FLuc; test: Growth inhibition of PheRS L497I resistant line vs parental line; assay type: cell-based, Toxoplasma gondii; conditions: EC50 fold resistance, TgL497I vs parental TgRHΔhxgprtΔku80
How it was run: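 Firefly-luciferase tachyzoites were used: the PheRS[L497I] line, made in the parental TgRHΔΔ-FLuc (type I) strain, and the parental line itself. Each well of confluent HFF got 5×10^3 fresh tachyzoites and a 3-fold compound series, at 0.1% DMSO final. After 72 h at 37°C, cells were lysed and luciferase read. […] FR = resistant EC50 / parental EC50.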

[8] = Plasma protein binding; assay type: in vitro ADME
[9] = system: HepG2 cells; test: Host cell cytotoxicity, HepG2; assay type: cell-based, human
[10] = system: MDCK-MDR1; assay type: in vitro ADME
[11] = system: TgME49-FLuc tachyzoites; conditions: for Survivors / Culture positive / Plaque positive: n=8
[12] = molecular target: hERG (Homo sapiens, UniProt Q12809); test: hERG inhibition in CHO cell; assay type: cell-based; conditions: read-out: hERG inhibition CHO cell IC50
Sequence of hERG (Q12809 whole entry): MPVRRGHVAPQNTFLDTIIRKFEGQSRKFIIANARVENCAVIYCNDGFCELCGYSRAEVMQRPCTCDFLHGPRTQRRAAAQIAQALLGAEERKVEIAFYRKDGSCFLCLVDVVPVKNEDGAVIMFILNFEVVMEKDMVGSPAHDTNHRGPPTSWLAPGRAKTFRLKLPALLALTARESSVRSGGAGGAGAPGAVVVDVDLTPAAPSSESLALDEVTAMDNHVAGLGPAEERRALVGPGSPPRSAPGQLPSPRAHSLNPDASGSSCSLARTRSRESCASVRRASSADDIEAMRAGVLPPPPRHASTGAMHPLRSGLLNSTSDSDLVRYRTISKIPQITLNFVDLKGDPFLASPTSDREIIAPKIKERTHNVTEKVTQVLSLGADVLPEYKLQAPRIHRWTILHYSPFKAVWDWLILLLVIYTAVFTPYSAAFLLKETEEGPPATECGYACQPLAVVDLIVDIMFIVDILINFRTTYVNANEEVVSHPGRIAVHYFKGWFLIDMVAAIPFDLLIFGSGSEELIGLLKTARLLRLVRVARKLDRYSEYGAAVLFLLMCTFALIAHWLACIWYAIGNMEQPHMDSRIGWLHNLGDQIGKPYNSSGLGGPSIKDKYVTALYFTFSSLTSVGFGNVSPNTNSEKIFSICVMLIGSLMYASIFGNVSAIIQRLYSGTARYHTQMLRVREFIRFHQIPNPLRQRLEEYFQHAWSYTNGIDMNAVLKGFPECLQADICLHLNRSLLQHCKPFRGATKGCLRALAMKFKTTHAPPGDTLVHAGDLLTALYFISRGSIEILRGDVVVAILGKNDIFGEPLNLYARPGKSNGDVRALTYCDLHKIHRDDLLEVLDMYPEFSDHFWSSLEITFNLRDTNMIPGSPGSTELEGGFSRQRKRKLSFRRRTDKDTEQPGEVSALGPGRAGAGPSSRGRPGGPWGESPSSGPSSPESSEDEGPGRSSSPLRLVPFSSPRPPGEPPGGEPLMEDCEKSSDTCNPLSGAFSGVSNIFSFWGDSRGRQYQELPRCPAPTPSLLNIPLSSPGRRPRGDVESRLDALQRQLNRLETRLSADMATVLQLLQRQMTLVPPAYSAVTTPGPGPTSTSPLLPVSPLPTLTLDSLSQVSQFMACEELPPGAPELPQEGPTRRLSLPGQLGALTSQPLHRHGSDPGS

[13] = Brain homogenate binding; assay type: in vitro ADME; conditions: CD-1 mouse brain homogenate
[14] = Microsomal stability, mouse liver microsomes; assay type: in vitro ADME
[15] = system: THP-1 cells; test: Host cell cytotoxicity, THP-1; assay type: cell-based, human
How it was run: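 THP-1 cells were seeded at 10×10^3/well and differentiated with 10 ng/mL PMA for 24 h before compound addition. Compounds were given as a 10-dose 3-fold series from a 120 μM 2x working solution for 72 h at 37°C, 5% CO2. Viability was read by CellTiter-Glo luminescence.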

[16] = Plasma protein binding; assay type: in vitro ADME; conditions: CD-1 mouse plasma
[17] = system: TgME49-FLuc tachyzoites; assay type: in vivo, Toxoplasma gondii; conditions: Ifngr1-/- mice, 0.25 mg/ml in drinking water, n=11
[18] = Toxoplasma gondii, read-out: TgME49 EC90
[19] = formulation A, na = not detected
[20] = Experiment 1, 0.25 mg/ml in drinking water

With `O=C1C(O)=C([C@H]2CC[C@H](c3ccc(Cl)cc3)CC2)C(=O)c2ccccc21` [Atovaquone] the “activity on intact cysts (in words)” value ([1]; 3X EC90, 24 h treatment) was “among the most effective compounds in this assay”, the EC50 ([2]; Toxoplasma gondii) was 71 nM and the EC90 [2, 18] was 163 nM. For the same compound, the “potency after 4 h treatment vs continuous treatment (in words)” value [3] was “only effective when used for 72 h treatment”, the “inhibition of outgrowth of liberated bradyzoites (in words)” value [4] was “only active when used continuously” and the EC50 ([5]; pH 8.2, read-out: Tg68 EC50 (Alkaline)) was 1590 nM. The EC50 ([5]; read-out: Tg68 EC50 (Glutamine)) was 52 nM.

In the case of `COc1ccc(NC(=O)N2CCCCN3[C@H](CN(C)C)[C@H](c4ccc(C#Cc5ccccc5)cc4)[C@@H]3C2)cc1` [BRD7929], the “Plasma Cmax/D” value ([6]; formulation A (75% PEG300, 25% D5W), na = not detected) is reported as 40.6 ± 10.4 ng/mL, the “Mouse B/P (time)” value ([6]; formulation A, 8h) is reported as 4.4 (8h) and the “Brain AUClast/D” value [6, 19] is reported as 807 ng·h/mL. The “Brain Cmax/D” value [6, 19] was 179 ± 60.7 ng/mL, the “Plasma AUClast/D” value [6, 19] was 220.9 ng·h/mL and the “inhibition of outgrowth from intact cysts” value ([1]; 3X EC90, 24 h treatment followed by washing and plating without compound) was “up to 50%”. The EC90 ([2]; read-out: Tg EC90, Table 3) was 134 ± 85 nM, the EC50 ([2]; ME49 expressing firefly luciferase, Table 2) was 41 nM and the EC90 ([2]; read-out: TgME49 EC90, ME49 expressing firefly luciferase, Table 2) was 139 nM. For the same compound, the “TgL497I EC50/ Parental EC50 (FR)” value [7] was 78, the “Plasma protein binding % (human)” value [8] was 99.56% and the SI ([9]; HepG2 CC50 / EC50 TgME49) was 147. The CC50 ([9]; read-out: HepG2 CC50, Table 2) was 6070 nM, the “MDCK-MDR1 Permeability A-B Papp” value [10] was 0.28 10^−6cm/s and the “MDCK-MDR1 Permeability B-A Papp” value [10] was 9.62 10^−6cm/s. For the same compound, the weight loss ([11]; Experiment 1, 10 mg/kg QD) was “little weight loss”, the Survivors ([11]; Experiment 1, 10 mg/kg QD p.o. 4-10 DPI) was 8 and the Culture positive ([11]; Experiment 1, 10 mg/kg QD, outgrowth in HFF culture) was 1. For the same compound, the Plaque positive ([11]; Experiment 1, 10 mg/kg QD, plaquing assay after 14 days) was 1, the “EC50 of recovered parasites” value ([11]; Experiment 1, 10 mg/kg QD, EC50 determination using TgME49 expressing firefly luciferase) was “No change” and the “mice harboring chronic infection (of 8)” value ([11]; Experiment 1, 10 mg/kg QD, brain homogenate outgrowth) was 1. The IC50 [12] was 540 nM, the “Brain Homogenate binding %(CD-1 mouse)” value [13] was 99.98% and the “fold elevation of bradyzoite EC50 compared to tachyzoite conditions” value ([5]; in vitro differentiated bradyzoites vs tachyzoites) was 3 to 5 fold. For the same compound, the “Eh (hepatic extraction)” value ([14]; calculated with mouse liver blood flow of 90ml/min/kg, second value of cell) was 0.40, the Microsomal stability mouse ([14]; mouse liver microsomes, first value of cell) was 15.41 µL/min/mg and the SSII ([15]; THP-1 CC50 / EC50 TgME49) was 24. For the same compound, the CC50 ([15]; read-out: THP-1 CC50, Table 2) was 1010 nM and the “Plasma protein binding % (CD-1 mouse)” value [16] was 99.6%.

For `CCc1nc(N)nc(N)c1-c1ccc(Cl)cc1` [Pyrimethamine], the EC50 ([2]; Toxoplasma gondii) was 330 nM, the EC90 [2, 18] was 551 nM and the “potency after 4 h treatment vs continuous treatment (in words)” value [3] was “only effective when used for 72 h treatment”. The “inhibition of outgrowth of liberated bradyzoites (in words)” value [4] was “only active when used continuously”.

In the case of `Nc1ccc(S(=O)(=O)Nc2ncccn2)cc1` [Sulfadiazine], the weight loss [11, 20] is reported as “little weight loss”, the Culture positive [11, 20] is reported as 6 and the Plaque positive [11, 20] is reported as 7. The Survivors [11, 20] was 8, the “mice harboring chronic infection (of 8)” value ([11]; Experiment 1, sulfadiazine in drinking water) was 7 and the “survival vs vehicle control” value [17] was “survived significantly longer”.
